# Laboratory results as given in ChEMBL document CHEMBL1649491, “Renal disposition of colistin in the isolated perfused rat kidney” (Antimicrob Agents Chemother, 2009).
# Positions of bridges follow the written chain, without caps; N, C: chain ends. Non-standard residues stand in square brackets, D forms with d. Residues, ends and D or L forms follow the SMILES beside them. *: point of attachment. Heptanoyl(6-Me) = CC(C)CCCCC(=O)*; Dab = NCC[C@H](N)C(=O)O
# Legend:
# [1] = (§1) Fraction unbound in […] at 1 ug/ml by LC-MS/MS analysis; format: ADME, cell-free, Plasma; conditions: rat
# Method in brief: (§2)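 Unbound fraction was measured in IPK perfusate by ultrafiltration, at colistin sulfate levels approximating initial and end perfusion concentrations. Colistin A and B in ultrafiltrate and unfiltered perfusate were quantified by LC-MS/MS. fu is the ultrafiltrate/perfusate concentration ratio, determined separately for A and B.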
# Kidney [2] = assay: Tubular reabsorption in rat perfused kidney at 2 ug/ml after 5 to 105 mins by LC-MS/MS analysis; format: ADME, tissue-based
# Method in brief: (§3)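 Isolated perfused kidneys from male Sprague-Dawley rats (400 to 450 g) in a recirculating 160 ml perfusate with [3H]inulin (130 kBq) for GFR. Colistin sulfate bolus gave an initial 2 µg/ml (1.27 µM colistin A+B). Urine was collected in 5-min intervals from 5 to 105 min, with perfusate sampled at midpoints. Colistin A and B were measured by LC-MS/MS. CLR and CR were derived; n = 5, mean ± SD.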
# [3] = (§4) Clearance in rat perfused kidney at 2 ug/ml after 5 to 105 mins by LC-MS/MS analysis; format: ADME, tissue-based; conditions: perfused kidney; method in brief: as §3
# [4] = Drug absorption in rat tubular urine at 2 ug/ml after 5 to 105 mins by LC-MS/MS analysis; format: ADME, tissue-based; method in brief: as §3
# [5] = (§5) Fraction unbound in Sprague-Dawley rat plasma; format: ADME, cell-free; conditions: Sprague-Dawley
# Kidney [6] = assay: Clearance in rat perfused kidney assessed as clearance ratio at 2 ug/ml after 5 to 105 mins by LC-MS/MS analysis; format: ADME, tissue-based; method in brief: as §3
# Plasma [7] = assay: as §1; format: ADME, cell-free; conditions: rat; method in brief: as §2
# Kidney [8] = assay: as §4; format: ADME, tissue-based; conditions: in vivo; method in brief: as §3
# Plasma [9] = assay: as §5; format: ADME, cell-free
Molecule,fraction unbound at 1 ug/ml [1],Activity (Kidney [2]),CL renal at 2 ug/ml [3],Activity [4],fraction unbound [5],Ratio (Kidney [6]),Fu (Plasma [7]),CL (Kidney [8]),Fu (Plasma [9])
CC(C)CCCCC(=O)N[C@@H](CCN)C(=O)N[C@H](C(=O)N[C@@H](CCN)C(=O)N[C@H]1CCNC(=O)[C@H]([C@@H](C)O)NC(=O)[C@H](CCN)NC(=O)[C@H](CCN)NC(=O)[C@H](CC(C)C)NC(=O)[C@@H](CC(C)C)NC(=O)[C@H](CCN)NC1=O)[C@@H](C)O [COLISTIN B] ({Heptanoyl(6-Me)}-[Dab]T[Dab][Dab][Dab][dL]L[Dab][Dab]T; lactam 4-C),0.6,> 90%,0.028 mL/min,> 90%,0.52,< 0.1,,,
COLISTIN,,> 90%,,> 90%,,< 0.1,0.41,0.028 mL/min,0.36
